The source of these data is ChEMBL document CHEMBL4196167, “Ansamycins with Antiproliferative and Antineuroinflammatory Activity from Moss-Soil-Derived Streptomyces cacaoi subsp. asoensis H2S5” (J Nat Prod, 2018).

Data set [1] in a line: Cytotoxicity against LPS-induced mouse BV2 cells assessed as cell viability after 24 hrs by MTT assay. In kind it is cell-based, BV-2. Also on record: concentration or dose not given beside the values. The following applies: read-out: Activity. In outline: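 BV-2 cells seeded at 2 × 10^3 per 100 μL and grown 24 h, then given compound at various concentrations plus LPS for 24 h; DMSO alone as negative control. MTT (5 mg/mL stock, 10 μL) added for 4 h at 37 °C, lysed overnight in SDS/[…]/HCl buffer, absorbance 570 nm.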

The test system of data set [2] is HepG2. Kind of data set: Cytotoxicity against human HepG2 cells after 72 hrs by sulforhodamine B assay. The format is functional, cell-based. The following applies: HepG2, 72 h. The essentials: (§1)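 SRB assay. Exponentially growing cells at 2.5 × 10^4 cells/mL attached, then given fresh medium with a range of concentrations for 72 h at 37 °C; four replicate wells; 0.1% DMSO negative control, doxorubicin reference. Fixed in cold 10% TCA 1 h at 4 °C, stained with 0.4% SRB, dye dissolved in 10 mM Tris, A560; viability relative to control; IC50 from dose–response curves.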
(The SRB assay estimates cell density from bound dye.)

The test system of a further data set is BV-2. Kind of data set: Inhibition of LPS-induced nitric oxide production in mouse BV2 cells after 24 hrs by Griess assay. In kind it is functional, cell-based. The following applies: BV-2, 24 h. In outline: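 BV-2 murine microglia in DMEM with 10% heat-inactivated FBS, seeded at 2 × 10^4/well and grown 24 h. Given compound at five concentrations with 1 μg/mL LPS (E. coli 0111:B4) for 24 h; quercetin reference. Supernatant nitrite measured by Griess reagents I and II at A540 against a sodium nitrite standard curve; IC50 as concentration halving NO.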
A general note: The Griess reaction detects nitrite, a stable product of nitric oxide.

The test system of a further data set is PC-3. The data set is described as follows: Cytotoxicity against human PC3 cells after 72 hrs by sulforhodamine B assay. In kind it is functional, cell-based. To be noted: PC-3, 72 h. The essentials: as §1
In data set [3] the test system is HepG2. Kind of data set: Cell cycle arrest in human HepG2 cells assessed as accumulation at G2-phase at 1 uM after 24 hrs by propidium iodide staining based flow cytometry (reference value: 9.61%). In kind it is functional. In outline: (§2)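 HepG2 cells exposed 24 h to 0.5, 1.0 or 5.0 μM, with DMSO control; washed in cold PBS, fixed in ice-cold 95% ethanol at 4 °C for at least 2 h, then PI-stained 30 min at 37 °C. Cell-cycle phases read by flow cytometry on 10 000 cells per sample; three independent experiments.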
For orientation: In flow cytometry, cells or beads pass a laser one at a time.

Data set [4] deals with HepG2. The data set is described as follows: Cell cycle arrest in human HepG2 cells assessed as accumulation at S-phase at 5 uM after 24 hrs by propidium iodide staining based flow cytometry (reference value: 25.5%). The format is functional. In outline:
as §2

The subject of data set [5] is HepG2. The data set is described as follows: Induction of apoptosis in human HepG2 cells assessed as cell shrinkage at 5 to 10 uM after 48 hrs by Hoechst 33342 staining based fluorescence microscopic analysis. In kind it is functional. The essentials: (§3)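 1 × 10^6 HepG2 cells on coverslips treated 48 h at 1.0, 5.0 or 10 μM; DMSO control. Fixed 30 min in 4% paraformaldehyde, Hoechst 33342 stained 10 min at room temperature in the dark, PBS-washed, nuclear morphology viewed by fluorescence microscopy.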

Data set [6] relates to HepG2. Kind of data set: Induction of apoptosis in human HepG2 cells assessed as early apoptotic cells at 0.5 uM after 48 hrs by annexin-V-FITC/propidium iodide staining based flow cytometry (reference value: 0.33%). The format is functional.
The test system of data set [7] is HepG2. Kind of data set: Induction of apoptosis in human HepG2 cells assessed as early apoptotic cells at 1 uM after 48 hrs by annexin-V-FITC/propidium iodide staining based flow cytometry (reference value: 0.33%). In kind it is functional.
For data set [8], the system named is HepG2. The data set is described as follows: Induction of apoptosis in human HepG2 cells assessed as necrotic cells at 5 uM after 48 hrs by annexin-V-FITC/propidium iodide staining based flow cytometry (reference value: 1.82%). In kind it is functional.
Data set [9] concerns HepG2. The data set is described as follows: Cell cycle arrest in human HepG2 cells assessed as accumulation at G2-phase at 5 uM after 24 hrs by propidium iodide staining based flow cytometry (reference value: 9.61%). The format is functional. In outline: as §2
Data set [10] relates to HepG2. The data set is described as follows: Cell cycle arrest in human HepG2 cells assessed as accumulation at S-phase at 0.5 uM after 24 hrs by propidium iodide staining based flow cytometry (reference value: 25.5%). In kind it is functional. The essentials:
as §2

The test system of data set [11] is HepG2. The data set is described as follows: Induction of apoptosis in human HepG2 cells assessed as necrotic cells at 1 uM after 48 hrs by annexin-V-FITC/propidium iodide staining based flow cytometry (reference value: 1.82%). The format is functional.
In data set [12] the test system is HepG2. Kind of data set: Cell cycle arrest in human HepG2 cells assessed as accumulation at G1-phase at 1 uM after 24 hrs by propidium iodide staining based flow cytometry (reference value: 62.3%). The format is functional. The essentials: as §2
Data set [13] deals with HepG2. Kind of data set: Induction of apoptosis in human HepG2 cells assessed as late apoptotic cells at 0.5 uM after 48 hrs by annexin-V-FITC/propidium iodide staining based flow cytometry (reference value: 0.51%). In kind it is functional.
The test system of data set [14] is HepG2. Kind of data set: Induction of apoptosis in human HepG2 cells assessed as chromatin condensation at 5 to 10 uM after 48 hrs by Hoechst 33342 staining based fluorescence microscopic analysis. In kind it is functional, cell-based. The essentials: as §3
Data set [15] deals with HepG2. Kind of data set: Cell cycle arrest in human HepG2 cells assessed as accumulation at S-phase at 1 uM after 24 hrs by propidium iodide staining based flow cytometry (reference value: 25.5%). The format is functional. The essentials: as §2
Data set [16] deals with HepG2. Kind of data set: Cell cycle arrest in human HepG2 cells assessed as accumulation at G1-phase at 0.5 uM after 24 hrs by propidium iodide staining based flow cytometry (reference value: 62.3%). In kind it is functional. In outline: as §2
Data set [17] has as its system HepG2. The data set is described as follows: Induction of apoptosis in human HepG2 cells assessed as late apoptotic cells at 5 uM after 48 hrs by annexin-V-FITC/propidium iodide staining based flow cytometry (reference value: 0.51%). In kind it is functional.
For data set [18], the system named is HepG2. The data set is described as follows: Cell cycle arrest in human HepG2 cells assessed as accumulation at G1-phase at 5 uM after 24 hrs by propidium iodide staining based flow cytometry (reference value: 62.3%). The format is functional. In outline: as §2
Data set [19] has as its system HepG2. The data set is described as follows: Induction of apoptosis in human HepG2 cells assessed as early apoptotic cells at 5 uM after 48 hrs by annexin-V-FITC/propidium iodide staining based flow cytometry (reference value: 0.33%). In kind it is functional.
The subject of data set [20] is HepG2. Kind of data set: Induction of apoptosis in human HepG2 cells assessed as necrotic cells at 0.5 uM after 48 hrs by annexin-V-FITC/propidium iodide staining based flow cytometry (reference value: 1.82%). In kind it is functional.
Data set [21] deals with HepG2. The data set is described as follows: Induction of apoptosis in human HepG2 cells assessed as late apoptotic cells at 1 uM after 48 hrs by annexin-V-FITC/propidium iodide staining based flow cytometry (reference value: 0.51%). The format is functional.
The test system of data set [22] is HepG2. The data set is described as follows: Cell cycle arrest in human HepG2 cells assessed as accumulation at G2-phase at 0.5 uM after 24 hrs by propidium iodide staining based flow cytometry (reference value: 9.61%). The format is functional. In outline: as §2

pIC50: −log10 of the molar value. Active and inactive are the calls of the source. The calls are words filed in the database; no cut-off is given here.

In the case of `CO[C@H]1/C=C/C=C/C=C/C[C@H](OC(=O)[C@@H](C)NC(=O)CC(C)C)[C@H](C)[C@@H](O)/C(C)=C\CCc2cc(O)cc(c2)NC(=O)C1`, the viability at 24 h in [1] was 92.7%. Further, the pIC50 (commonly the IC50 on a negative log10 scale, so that one unit is a factor of ten) was 6.00 with HepG2 [2], 5.96 in the data set on BV-2 and 5.35 with PC-3.
As to `CCC(C)C(=O)N[C@H](C)C(=O)O[C@H]1C/C=C/C=C/C=C/[C@H](OC)CC(=O)Nc2cc(O)cc(c2)CC/C=C(/C)[C@H](O)[C@H]1C` (some centres undefined), in data set [1], the viability at 24 h turned out to be 76.3%. Also, the negative logarithm of the IC50 (pIC50) was 6.30 in the data set on HepG2 [2], 6.32 in the data set on BV-2 and 5.59 in the data set with PC-3.
In the case of `CO[C@H]1/C=C/C=C/C=C/C[C@H](OC(=O)[C@@H](C)NC(=O)CCCC(C)C)[C@H](C)[C@@H](O)/C(C)=C\CCc2cc(O)cc(c2)NC(=O)C1`, the Activity was found to be 12.4% in the data set on HepG2 [3]; 38.6% in the data set on HepG2 [4]; 5.11% in the data set on HepG2 [6]; 9.53% with HepG2 [7]; 3.66% with HepG2 [8]; 12.6% in the data set on HepG2 [9]. Besides, the Activity was determined as 24.7% in the data set with HepG2 [10]; 2.1% with HepG2 [11]; 37.1% in the data set with HepG2 [12]; 1.25% in the data set on HepG2 [13]; 34.5% in the data set on HepG2 [15]; 59.1% in the data set with HepG2 [16]. Also, the Activity is 5.67% in the data set with HepG2 [17]; 42.4% with HepG2 [18]; 17.63% with HepG2 [19]; 1.98% with HepG2 [20]; 1.66% in the data set on HepG2 [21]; 14.2% with HepG2 [22]. Also, the outcome in the data set with HepG2 [5] and in the data set with HepG2 [14] was Active. Besides, in data set [1], the viability at 24 h amounted to 83.8%. Further, the pIC50 in the data set with HepG2 [2] was 7.00; with BV-2, 7.05; in the data set with PC-3, 5.57.
As to `O=c1c(O)c(-c2ccc(O)c(O)c2)oc2cc(O)cc(O)c12` [QUERCETIN], in data set [1], the viability at 24 h amounted to 99.2%. This compound also showed a pIC50 in the data set with BV-2 of 5.62.
In the case of `CC.CO[C@H]1/C=C/C=C/C=C/C[C@H](O)[C@H](C)[C@@H](OC(=O)[C@@H](C)NC(=O)CC(C)C)/C(C)=C\CCc2cc(O)cc(c2)NC(=O)C1`, the viability at 24 h in data set [1] is 83.1%. The pIC50 with HepG2 [2] was 4.69; in the data set with BV-2 it was 5.08; in the data set with PC-3 it was 4.92.
For the compound `CO[C@H]1/C=C/C=C/C=C/C[C@H](OC(=O)[C@@H](C)NC(=O)C2=CCCCC2)[C@H](C)[C@@H](O)/C(C)=C\CCc2cc(O)cc(c2)NC(=O)C1`, in data set [1], the viability at 24 h worked out at 94.3%. Further, the negative logarithm of the IC50 (pIC50) in the data set on HepG2 [2] is 6.70; in the data set on BV-2, 7.52; in the data set on PC-3, 6.15.
For the compound `CO[C@H]1/C=C/C=C/C=C/C[C@H](OC(=O)[C@@H](C)NC(=O)C(C)C)[C@H](C)[C@@H](O)/C(C)=C\CCc2cc(O)cc(c2)NC(=O)C1`, in data set [1], the viability at 24 h was found to be 85.4%. Moreover, the pIC50 in the data set on HepG2 [2] was 6.40; in the data set on BV-2 it was 5.54; in the data set with PC-3, 5.36.
As for `CO[C@H]1/C=C/C=C/C=C/C[C@H](OC(=O)[C@@H](C)NC(=O)C2CCCCC2)[C@H](C)[C@@H](O)/C(C)=C\CCc2cc(O)cc(c2)NC(=O)C1` [TRIENOMYCIN A], the viability at 24 h in [1] stood at 95.2%. Besides, the pIC50 in the data set with HepG2 [2] was 6.70; in the data set on BV-2 it was 7.70; with PC-3, 6.40.
For `CO[C@H]1/C=C/C=C/C=C/C[C@H](O)[C@H](C)[C@@H](OC(=O)[C@@H](C)NC(=O)C2CCCCC2)/C(C)=C\CCc2cc(O)cc(c2)NC(=O)C1`, the viability at 24 h in [1] came out at 93.1%. For the same compound, the pIC50 in the data set on HepG2 [2] is 4.75; with BV-2, 6.52; in the data set on PC-3, 4.99.
`COc1cccc2c1C(=O)c1c(O)c3c(c(O)c1C2=O)C[C@@](O)(C(=O)CO)C[C@@H]3O[C@H]1C[C@H](N)[C@H](O)[C@H](C)O1` [DOXORUBICIN]: the pIC50 is 6.15 in the data set with HepG2 [2] and 6.10 with PC-3.
For `CCCC(=O)N[C@H](C)C(=O)O[C@H]1C/C=C/C=C/C=C/[C@H](OC)CC(=O)Nc2cc(O)cc(c2)CC/C=C(/C)[C@H](O)[C@H]1C`, the viability at 24 h in data set [1] is 96%. Besides, the values for the pIC50 with HepG2 [2], with BV-2 and with PC-3 were 5.52, 5.77 and 5.35, respectively.
Turning to `CO[C@H]1/C=C/C=C/C=C/C[C@H](OC(=O)[C@@H](C)NC(=O)CCC(C)C)[C@H](C)[C@@H](O)/C(C)=C\CCc2cc(O)cc(c2)NC(=O)C1`, in data set [1], the viability at 24 h is 82.5%. In addition, the pIC50 in the data set with HepG2 [2] was 6.70; in the data set on BV-2, 6.74; in the data set on PC-3 it was 5.38.
